Experimental data taken from ChEMBL document CHEMBL3593206, “SAR Studies of Exosite-Binding Substrate-Selective Inhibitors of A Disintegrin And Metalloprotease 17 (ADAM17) and Application as Selective in Vitro Probes” (J Med Chem, 2015).

Legend:
[1] = target: T1, Disintegrin and metalloproteinase domain-containing protein 17 (Homo sapiens, UniProt P78536); assay: Inhibition of ADAM17 in human THP1 cells assessed as inhibition of LPS-stimulated TNFalpha cleavage at 25 uM after 1 hr by AlphaScreen assay relative to control; assay type: cell-based; details: THP-1
T1 sequence (P78536 whole entry, the tested form may be a part): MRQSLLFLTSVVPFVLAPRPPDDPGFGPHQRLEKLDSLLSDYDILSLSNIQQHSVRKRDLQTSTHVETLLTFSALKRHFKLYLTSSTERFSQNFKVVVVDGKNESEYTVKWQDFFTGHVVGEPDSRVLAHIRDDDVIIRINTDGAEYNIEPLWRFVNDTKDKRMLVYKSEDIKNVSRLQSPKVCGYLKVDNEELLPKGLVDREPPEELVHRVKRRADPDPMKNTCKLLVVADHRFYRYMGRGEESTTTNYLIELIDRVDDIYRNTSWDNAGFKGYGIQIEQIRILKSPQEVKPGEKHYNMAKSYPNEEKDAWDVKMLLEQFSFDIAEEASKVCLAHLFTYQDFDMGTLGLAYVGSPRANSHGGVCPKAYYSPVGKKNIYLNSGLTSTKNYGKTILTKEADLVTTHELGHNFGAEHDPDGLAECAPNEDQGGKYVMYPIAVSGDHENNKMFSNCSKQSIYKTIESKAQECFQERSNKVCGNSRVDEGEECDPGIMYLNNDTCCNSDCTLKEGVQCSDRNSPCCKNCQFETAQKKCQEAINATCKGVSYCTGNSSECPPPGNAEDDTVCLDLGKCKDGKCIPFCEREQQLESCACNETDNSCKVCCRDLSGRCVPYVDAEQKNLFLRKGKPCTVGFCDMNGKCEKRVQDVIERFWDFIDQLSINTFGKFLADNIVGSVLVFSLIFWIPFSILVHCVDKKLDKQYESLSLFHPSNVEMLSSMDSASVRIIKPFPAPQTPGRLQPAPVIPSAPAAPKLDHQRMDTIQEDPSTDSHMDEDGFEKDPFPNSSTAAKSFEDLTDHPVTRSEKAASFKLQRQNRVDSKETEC
Summary of the method: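 THP-1 cells grown in RPMI 1640 with 10% FBS and 0.05 mM 2-mercaptoethanol; 3000 cells per well. Compound given in 3% DMSO for 1 h, then LPS added (1 μg/mL final) and cells incubated overnight at 37 °C. TNFα detected by AlphaScreen using anti-TNFα acceptor beads and streptavidin donor beads, each step 1 h in the dark at RT.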

[2] = target: T1, Disintegrin and metalloproteinase domain-containing protein 17; assay: Inhibition of ADAM17 in HTSMC assessed as inhibition of LPS-stimulated IL-8 shedding at 10 uM preincubated for 30 mins followed by LPS challenge measured after 4 to 24 hrs by ELISA
Summary of the method: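 HTSMCs stimulated with LPS for IL-8 release; compounds at 10 μM. Mean ± SEM, n = 3 from three independent experiments; one-way ANOVA with Dunnett post hoc test.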

A549 = assay: Cytotoxicity against human A549 cells assessed as inhibition of cell viability up to 33 uM after 72 hrs by CellTiter-Glo assay; assay type: cell-based; details: a549, 72 h
[3] = target: T2, Disintegrin and metalloproteinase domain-containing protein 10 (Homo sapiens) (UniProt O14672); assay: Inhibition of ADAM10 in human A549 cells assessed as inhibition of betacellulin shedding at 40 uM after 1 hr by ELISA; assay type: cell-based
T2 sequence (whole entry): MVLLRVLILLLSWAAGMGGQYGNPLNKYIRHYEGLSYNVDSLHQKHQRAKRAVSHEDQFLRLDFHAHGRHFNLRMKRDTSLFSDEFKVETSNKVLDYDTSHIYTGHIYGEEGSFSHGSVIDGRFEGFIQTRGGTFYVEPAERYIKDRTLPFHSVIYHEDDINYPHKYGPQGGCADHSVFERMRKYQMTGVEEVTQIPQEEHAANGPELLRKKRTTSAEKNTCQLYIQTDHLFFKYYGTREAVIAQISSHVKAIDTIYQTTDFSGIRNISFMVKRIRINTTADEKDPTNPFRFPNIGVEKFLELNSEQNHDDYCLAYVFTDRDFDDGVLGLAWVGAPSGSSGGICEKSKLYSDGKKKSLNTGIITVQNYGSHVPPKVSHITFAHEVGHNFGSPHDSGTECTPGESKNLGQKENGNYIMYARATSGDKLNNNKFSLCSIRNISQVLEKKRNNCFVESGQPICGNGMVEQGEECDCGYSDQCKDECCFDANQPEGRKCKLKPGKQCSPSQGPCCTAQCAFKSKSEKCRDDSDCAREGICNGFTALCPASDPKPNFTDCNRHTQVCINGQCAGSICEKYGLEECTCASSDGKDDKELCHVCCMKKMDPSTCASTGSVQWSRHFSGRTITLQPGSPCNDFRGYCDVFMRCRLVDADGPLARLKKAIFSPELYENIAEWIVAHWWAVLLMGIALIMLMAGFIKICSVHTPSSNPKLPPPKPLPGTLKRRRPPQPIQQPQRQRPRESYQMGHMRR
Summary of the method: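 A549 cells were tested for betacellulin shedding at 40 μM, with Marimastat at 10 μM as control.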

[4] = target: T1, Disintegrin and metalloproteinase domain-containing protein 17; assay: Inhibition of ADAM17 in human A549 cells assessed as effect on PMA-stimulated TGFalpha shedding up to 100 uM preincubated for 1 hr followed by PMA stimulation measured after 1 hr by ELISA; assay type: cell-based
Summary of the method: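 TGFα shedding from PMA-treated A549 cells tested up to 100 μM. Marimastat at 10 μM served as control, with a non-PMA-treated control included; soluble TGFα measured in the supernatant.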

ADAM17 (Homo sapiens) = assay: Inhibition of ADAM17 in human SW480 cells assessed as inhibition of PMA-stimulated wild type PTK7 shedding at 25 to 100 uM after 16 hrs by Western blot analysis
[5] = target: T1, Disintegrin and metalloproteinase domain-containing protein 17; assay: Inhibition of ADAM17 in human A549 cells assessed as inhibition of PMA-stimulated heregulin shedding at 40 uM incubated for 1 hr followed by PMA stimulation measured after 1 hr; assay type: cell-based
Summary of the method: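 Heregulin shedding in A549 cells, with all compounds tested at 40 μM.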

[6] = target: Matrix metalloproteinase-14 (Homo sapiens, UniProt P50281); assay: Inhibition of MMP14 (unknown origin) using Mca-KLPGL-Dnp-AR as substrate at 100 uM preincubated for 30 mins followed by substrate addition measured after 1 hr by fluorescence assay relative to control
[7] = target: T3, Disintegrin and metalloproteinase domain-containing protein 10 (Homo sapiens, UniProt O14672); assay: Inhibition of ADAM10 (unknown origin) preincubated for 30 mins followed by substrate addition measured every 30 mins for 2 hrs by fluorescence assay
T3 sequence (O14672 whole entry): T2 sequence (whole entry)
Summary of the method: (§1)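 Enzyme at 30 nM (3× solution) in 10 mM Hepes, 0.001% Brij-35, pH 7.5. Inhibitor series of 10 points, 1:3, from 300 μM, preincubated 30 min at RT. Glycosylated substrate added from a 30 μM 3× solution. Fluorescence (ex 360/em 460 nm) read every 30 min for 2 h. Inhibition taken from hydrolysis rates against substrate-only and substrate-plus-enzyme wells.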

[8] = target: T2, Disintegrin and metalloproteinase domain-containing protein 10 (Homo sapiens); assay: Inhibition of ADAM10 in HTSMC assessed as inhibition of constitutive release of fractalkine/CX3CL1 at 10 uM preincubated for 30 mins measured after 4 to 24 hrs by ELISA
[9] = Cytotoxicity against CHOK1 cells assessed as inhibition of cell viability up to 33 uM after 72 hrs by CellTiter-Glo assay; assay type: cell-based, Cricetulus griseus; details: chinese hamster, cho-k1, 72 h
[10] = target: T2, Disintegrin and metalloproteinase domain-containing protein 10 (Homo sapiens); assay: Inhibition of ADAM10 (unknown origin) at 100 uM preincubated for 30 mins followed by substrate addition measured every 30 mins for 2 hrs by fluorescence assay relative to control; summary of the method: as §1
[11] = target: T1, Disintegrin and metalloproteinase domain-containing protein 17; assay: Inhibition of ADAM17 in human HT1080 cells assessed as inhibition of PMA-stimulated PTK7 L622D mutant shedding at 25 to 100 uM after 16 hrs by Western blot analysis; assay type: cell-based; details: HT-1080
Summary of the method: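 PTK7 shedding tested at 25, 50 and 100 μM in PMA-stimulated cells. HT1080 fibrosarcoma cells carried the L622D PTK7 mutant uncleavable by MT1-MMP; SW480 colorectal cells expressed wild-type PTK7 endogenously. Soluble PTK7 was detected.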

[12] = target: T1, Disintegrin and metalloproteinase domain-containing protein 17; assay: Inhibition of ADAM17 (unknown origin) at 100 uM preincubated for 30 mins followed by substrate addition measured every 30 mins for 2 hrs by fluorescence assay relative to control; summary of the method: as §1
[13] = target: T2, Disintegrin and metalloproteinase domain-containing protein 10 (Homo sapiens); assay: Inhibition of ADAM10 in HTSMC assessed as inhibition of PMA-stimulated release of CXCL16 at 10 uM preincubated for 30 mins followed by PMA challenge measured after 4 to 24 hrs by ELISA

Structure (SMILES)	inhibition [1]	inhibition [2]	Activity (A549)	inhibition [3]	inhibition [4]	inhibition (ADAM17 (Homo sapiens))	inhibition [5]	inhibition [6]	IC50 [7]	inhibition [8]	Activity [9]	inhibition [10]	inhibition [11]	inhibition [12]	inhibition [13]
O=C1NC[C@@H](Cc2ccc(O)cc2)N(C[C@@H]2CCCN2C[C@@H](Cc2ccc3ccccc3c2)N2CC(Cc3ccc(O)cc3)N(CCC34CC5CC(CC(C5)C3)C4)C(=O)C2=O)C1=O (single isomer, unassigned)	43%	36%	Non-toxic	0%	0%	0%	100%	25%	> 100 µM	0%	Non-toxic	0%	25%	95%	0%
CCCC[C@H]1CN([C@@H](Cc2ccc(O)cc2)CN2CCC[C@H]2CN2C(=O)C(=O)NC[C@H]2Cc2ccc3ccccc3c2)C(=O)C(=O)N1CCC12CC3CC(CC(C3)C1)C2	57%	62%	Non-toxic	0%	0%	0%	0%	0%	> 100 µM	0%	Non-toxic	0%	0%	100%	0%
O=C1NC[C@H](Cc2ccccc2)N(C[C@@H]2CCCN2C[C@@H](CC2CCCCC2)N2C[C@H](Cc3ccc(O)cc3)N(CCc3ccccc3)C(=O)C2=O)C1=O	36%	18%	Non-toxic	0%	0%	0%	0%	27%	> 100 µM	0%	Non-toxic	0%	0%	100%	0%
